From publication PMC6304448 (Heliyon, 2018)
Values after ≈ are worked out from the molar mass of the structure shown.

How the values were obtained:
Assay type in all cases: cell-based
[1] = tested on: Leishmania donovani promastigotes; assay: Antileishmanial assay; conditions: 72 h; for IC50: read-out: antileishmanial activity IC50; for IC90: read-out: antileishmanial activity IC90
Summary of the method: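 Leishmania donovani promastigote or axenic amastigote cultures at 2 × 10⁶ cells/ml were exposed to test compound and incubated at 26 °C for 72 hours. Growth was read by AlamarBlue. Pentamidine and amphotericin B served as positive controls. IC₅₀ and IC₉₀ were computed from dose-response curves.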

[2] = tested on: chloroquine sensitive (D6, Sierra Leone) strain of Plasmodium falciparum; assay: Antimalarial assay; conditions: D6, 72 h, read-out: antimalarial activity IC50
Summary of the method: (§1)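 Test compound was dissolved in DMSO (2 mg/ml stock) and serially diluted. It was then added to P. falciparum culture (2% parasitemia, 2% hematocrit) in RPMI 1640 with 10% human serum and 60 μg/mL amikacin. Plates were held under 90% N₂/5% O₂/5% CO₂ at 37 °C for 72 hours. Parasite LDH was assayed with Malstat reagent for 30 min, then NBT/PES for 1 h in the dark. The reaction was stopped with 5% acetic acid and read at 650 nm. Chloroquine and artemisinin were positive controls and DMSO (0.25%) the negative control. IC₅₀ came from percent growth versus concentration curves.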

[3] = tested on: chloroquine resistant (W2, Indo China) strain of Plasmodium falciparum; assay: Antimalarial assay; conditions: W2, 72 h, read-out: antimalarial activity IC50
Summary of the method: as §1

[4] = In-vitro cytotoxicity assay; conditions: African green monkey, VERO cells (mammalian kidney fibroblasts, ATCC)
Summary of the method: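 VERO cells were seeded at 25,000 cells/well and incubated for 24 h. Test compound was added at a range of concentrations and incubated a further 48 h. Viable cells were quantified by a modified Neutral Red uptake method. Doxorubicin was the positive control and DMSO the negative control. IC₅₀ was derived from dose-response curves.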

| Structure (SMILES) | IC50 [1] | IC90 [1] | IC50 [2] | IC50 [3] | IC50 at 48 h [4] |
| --- | --- | --- | --- | --- | --- |
| O=C1CC(O)C2(O)c3c(ccc(O)c31)-c1ccc(O)c3c1C2C1OC1C3O (stereo not shown) [Compound 1, 3,6,6a,9,10-pentahydroxy-7,8-epoxy-4-oxo-4,5,6,6a,6b,7,8,9-octahydroperylene] | 2.55 µg/mL (≈ 6.92 µM) | 8.28 µg/mL (≈ 22.5 µM) |  |  |  |
| O=C1CC(O)C2c3c(ccc(O)c31)-c1ccc(O)c3c1C2(O)C(O)CC3=O (stereo not shown) [Compound 2, 3,6,6a,7,10-pentahydroxy-4,9-dioxo-4,5,6,6a,6b,7,8,9-octahydroperylene] | 4.4 µg/mL (≈ 11.9 µM) | 9.54 µg/mL (≈ 25.9 µM) | 4.24 µg/mL (≈ 11.5 µM) | 3.65 µg/mL (≈ 9.91 µM) | 3.59 µg/mL (≈ 9.75 µM) |
